This note sets out measurements from ChEMBL document CHEMBL1177738, “Thiodiketopiperazines produced by the endophytic fungus Epicoccum nigrum” (J Nat Prod, 2010).

One experiment deals with A2780. Briefly: Cytotoxicity against human A2780 cells. The format is functional, cell-based. Summed up: (§1)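 Cytotoxicity against a panel of six human tumor lines (A549, Bel-7402, BGC-823, HCT-8, HCT-116, A2780) was measured in vitro by MTT assay.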
The subject of another experiment is HCT-116. Briefly: Cytotoxicity against human HCT116 cells. The format is functional, cell-based. Summed up:
as §1

Another experiment concerns A549. Briefly: Cytotoxicity against human A549 cells. It is filed as functional, cell-based. The gist of the method: as §1
A further experiment has as its system BGC-823. Briefly: Cytotoxicity against human BGC823 cells. The format is functional, cell-based. The gist of the method:
as §1

In a further experiment the test system is HCT-8. Briefly: Cytotoxicity against human HCT8 cells. It is filed as functional, cell-based. The gist of the method: as §1
In the next experiment the test system is Bel-7402. Briefly: Cytotoxicity against human Bel7402 cells. It is filed as functional, cell-based. The gist of the method:
as §1

Experiment [1] in a line: Antiinflammatory activity in rat PMNC assessed as inhibition of platelet-activating factor-induced beta-glucuronidase release. It is filed as functional. Summed up:
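In vitro assay on rat polymorphonuclear leukocytes stimulated with platelet-activating factor; β-glucuronidase release was measured, with a positive control run alongside. Inhibitory potency is reported as IC50 in µM.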

The source made the active and inactive calls. The rule behind the calls is not given here.

With `O=C1N[C@@H](Cc2ccccc2)C(=O)N[C@H]1Cc1ccccc1`, the inhibition result in the experiment with A2780, in the experiment with HCT-116, in the experiment with A549, with BGC-823, in the experiment with HCT-8 and in the experiment on Bel-7402 was “inactive” in each case.
For the molecule `CS[C@@]12C[C@H]3C(=O)C=C[C@H](O)[C@H]3N1C(=O)[C@]1(SC)C[C@H]3C(=O)CC[C@H](O)[C@H]3N1C2=O`, the inhibition result in the experiment on A2780, with HCT-116, in the experiment with A549, with BGC-823, in the experiment on HCT-8 and with Bel-7402 was “inactive” throughout.
As to `O=C1C[C@H]2SS[C@@]34C[C@@H]1[C@@H]([C@H]2O)N3C(=O)[C@@]12C[C@H]3C(=O)C[C@@H](S1)[C@H](O)[C@H]3N2C4=O`, the inhibition result in the experiment with A2780, in the experiment with HCT-116, with A549, in the experiment with BGC-823, with HCT-8 and in the experiment on Bel-7402 was “inactive” in each case.
One may read the IC50 as the concentration at which inhibition is half-maximal. For `C[C@@H]1C(=O)O[C@H]2[C@H](O)[C@@]34[C@H]5C[C@@H](C(C)(C)C)[C@]36[C@@H](OC(=O)[C@@H]6O)O[C@@]4(C(=O)O5)[C@@]12O` [GINKOLIDE B], the IC50 in experiment [1] turned out to be 2.35 µM.
As for `O=C1C[C@H]2SS[C@@]34C[C@@H]1[C@@H]([C@H]2O)N3C(=O)[C@]12C[C@H]3C(=O)[C@H](C[C@H](O)[C@H]3N1C4=O)S2`, the inhibition result in the experiment on A2780, in the experiment on HCT-116, in the experiment on A549, with BGC-823, with HCT-8 and in the experiment with Bel-7402 was “inactive” throughout.
With `CCO[C@@H]1[C@H](O)[C@@H]2[C@H]3C[C@@]4(S[C@@H]1C3=O)C(=O)N1[C@@H]3[C@@H](O)[C@H]5CC(=O)[C@@H]3C[C@@]1(SS5)C(=O)N24` [EPICOCCIN S], the inhibition result in the experiment on A2780, with HCT-116, in the experiment on A549, with BGC-823, with HCT-8 and in the experiment on Bel-7402 was “inactive” each time. Moreover, in experiment [1], the concentration for half-maximal inhibition (IC50) was found to be 4.95 µM.
For the molecule `O=C1C[C@H]2SS[C@@]34C[C@@H]1[C@@H]([C@H]2O)N3C(=O)[C@@]12C[C@H]3C(=O)[C@@H](S1)[C@@H](O)[C@H](O)[C@H]3N2C4=O`, the inhibition entry in the experiment with A2780, in the experiment with HCT-116, with A549, in the experiment with BGC-823, in the experiment with HCT-8 and with Bel-7402 was “inactive” in each case.
Consider `CS[C@@]12C[C@H]3C(=O)CC[C@H](O)[C@H]3N1C(=O)[C@]1(SC)C[C@H]3C(=O)CC[C@H](O)[C@H]3N1C2=O` [EPICOCCIN G], for which the inhibition entry with A2780, with HCT-116, in the experiment with A549, with BGC-823, with HCT-8 and with Bel-7402 was “inactive” each time. For the same molecule, the IC50 in experiment [1] was 3.07 µM.
As for `O=C1C[C@@H]2SS[C@@]34C[C@@H]1[C@@H]([C@H]2O)N3C(=O)[C@@]12C[C@H]3C(=O)C[C@H](SS1)[C@H](O)[C@H]3N2C4=O`, the inhibition result in the experiment on A2780, in the experiment with HCT-116, with A549, in the experiment on BGC-823, with HCT-8 and with Bel-7402 was “inactive” throughout.
Turning to `CS[C@@]12C[C@H]3C(=O)CC[C@H](O)[C@H]3N1C(=O)[C@@]13C[C@H]4C(=O)C[C@@H](SS1)[C@H](O)[C@H]4N3C2=O` [EPICOCCIN M], the inhibition entry with A2780, in the experiment on HCT-116, in the experiment with A549, in the experiment with BGC-823, with HCT-8 and in the experiment with Bel-7402 was “inactive” each time. The IC50 in experiment [1] was 4.16 µM.
For `O=C1C[C@H]2S[C@@]34C[C@@H]1[C@@H]([C@H]2O)N3C(=O)[C@@]12C[C@H]3C(=O)[C@@H](S1)[C@H](O)[C@H](O)[C@H]3N2C4=O` [EPICOCCIN E], the inhibition entry in the experiment with A2780, in the experiment with HCT-116, in the experiment with A549, in the experiment with BGC-823, in the experiment with HCT-8 and in the experiment on Bel-7402 was “inactive” each time. In addition, the IC50 in experiment [1] turned out to be 1.98 µM.
On to `O=C1N2[C@H]3[C@H](C[C@]24SS[C@]12C[C@H]1[C@@H]([C@@H](O)CC[C@@H]1O)N2C4=O)[C@@H](O)CC[C@@H]3O`, for which the inhibition result with A2780, in the experiment on HCT-116, in the experiment with A549, with BGC-823, with HCT-8 and in the experiment on Bel-7402 was “inactive” each time.
With `CS[C@@]12CC3=CC=C[C@H](O)[C@H]3N1C(=O)[C@]13C[C@@]4(O)[C@H](C=C[C@H](O)[C@H]4N1C2=O)S3`, the inhibition entry in the experiment with A2780, in the experiment on HCT-116, in the experiment with A549, in the experiment on BGC-823, in the experiment on HCT-8 and with Bel-7402 was “inactive” throughout.
As to `CS[C@@]12C[C@H]3C(=O)C[C@H](O)[C@H](O)[C@H]3N1C(=O)[C@@]13C[C@H]4C(=O)C[C@@H](SS1)[C@H](O)[C@H]4N3C2=O`, the inhibition entry in the experiment on A2780, with HCT-116, in the experiment with A549, in the experiment with BGC-823, with HCT-8 and in the experiment with Bel-7402 was “inactive” in each case.
For `CS[C@@]12C[C@H]3C(=O)CC[C@H](O)[C@H]3N1C(=O)[C@@]13C[C@H]4C(=O)C[C@@H](S1)[C@H](O)[C@H]4N3C2=O`, the inhibition entry in the experiment with A2780, with HCT-116, with A549, with BGC-823, in the experiment with HCT-8 and in the experiment on Bel-7402 was “inactive” in each case.
In the case of `CS[C@@]12C[C@H]3C(=O)CC[C@H](O)[C@H]3N1C(=O)[C@]1(SC)C[C@H]3[C@@H]([C@@H](O)CC[C@@H]3O)N1C2=O`, the inhibition entry in the experiment with A2780, in the experiment with HCT-116, with A549, in the experiment with BGC-823, in the experiment with HCT-8 and with Bel-7402 was “inactive” throughout.
As to `CS[C@@]12C[C@H]3[C@@H]([C@@H](O)CC[C@@H]3O)N1C(=O)[C@]1(SC)C[C@H]3[C@@H]([C@@H](O)CC[C@@H]3O)N1C2=O`, the inhibition result with A2780, in the experiment with HCT-116, in the experiment with A549, in the experiment with BGC-823, in the experiment with HCT-8 and in the experiment with Bel-7402 was “inactive” throughout.
Turning to `CS[C@@]12C[C@H]3[C@@H]([C@@H](O)CC[C@@H]3O)N1C(=O)[C@@]13C[C@H]4C(=O)C[C@@H](S1)[C@H](O)[C@H]4N3C2=O`, the inhibition result with A2780, with HCT-116, in the experiment with A549, with BGC-823, in the experiment with HCT-8 and with Bel-7402 was “inactive” each time.
For the molecule `O=C1CC[C@H](O)[C@H]2[C@H]1C[C@@]13SS[C@]4(C[C@H]5[C@@H]([C@@H](O)CC[C@@H]5O)N4C1=O)C(=O)N23`, the inhibition result in the experiment on A2780, in the experiment with HCT-116, in the experiment with A549, with BGC-823, with HCT-8 and with Bel-7402 was “inactive” each time.
`O=C1C[C@@H]2SS[C@@]34C[C@@H]1[C@@H]([C@H]2O)N3C(=O)[C@@]12C[C@H]3C(=O)[C@H](S1)[C@H](O)[C@H](O)[C@H]3N2C4=O`: the inhibition result in the experiment on A2780, with HCT-116, with A549, in the experiment on BGC-823, in the experiment with HCT-8 and with Bel-7402 was “inactive” throughout.
